Measured values reported in ChEMBL document CHEMBL2029237, “Melanin-concentrating hormone receptor 1 antagonists. Synthesis and structure-activity relationships of novel 3-(aminomethyl)quinolines” (J Med Chem, 2012).
pIC50: −log10 of the molar value.

These compounds were tested against T1, Melanin-concentrating hormone receptor 1 (Homo sapiens, UniProt Q99705) (assay: Antagonist activity at human MCHR1 expressed in CHO cells assessed as inhibition of MCH-induced [3H]arachidonic acid release […] by liquid scintillation counting). Conditions: in the assay text read “45 mins” for “16 hrs”.
T1 sequence (Q99705 whole entry): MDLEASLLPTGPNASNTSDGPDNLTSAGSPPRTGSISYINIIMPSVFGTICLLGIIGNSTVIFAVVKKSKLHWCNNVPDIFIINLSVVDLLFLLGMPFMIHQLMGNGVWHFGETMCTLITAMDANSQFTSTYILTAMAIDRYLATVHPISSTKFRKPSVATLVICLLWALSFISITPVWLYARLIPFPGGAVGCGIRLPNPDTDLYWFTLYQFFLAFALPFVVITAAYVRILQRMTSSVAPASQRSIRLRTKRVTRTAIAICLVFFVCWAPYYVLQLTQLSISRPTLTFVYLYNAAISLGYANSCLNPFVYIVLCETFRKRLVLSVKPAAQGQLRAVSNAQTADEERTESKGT
Format: functional, cell-based
Method in brief: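 Human MCHR1-CHO cells seeded at 50 000/well, cultured 1 day, then loaded with [3H]arachidonic acid (0.2 μCi/well) for 16 h. Washed with DMEM containing 20 mM HEPES pH 7.4 and 0.2% BSA. Compound preincubated 30 min at 37 °C, MCH added, 45 min incubation, medium radioactivity by liquid scintillation.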
O=C(Nc1ccc2cc(CN3CCCC3)cnc2c1)c1ccc(-c2ccc(Cl)cc2)cc1 was tested, and the pIC50 was 8.07.

Each compound was assayed against T2, 5-hydroxytryptamine receptor 2C (Homo sapiens, UniProt P28335) (assay: Displacement of [3H]mesulergine from human 5HT2C receptor expressed in CHO cells after 1 hr by scintillation counting). Conditions: not given.
T2 sequence (P28335 whole entry): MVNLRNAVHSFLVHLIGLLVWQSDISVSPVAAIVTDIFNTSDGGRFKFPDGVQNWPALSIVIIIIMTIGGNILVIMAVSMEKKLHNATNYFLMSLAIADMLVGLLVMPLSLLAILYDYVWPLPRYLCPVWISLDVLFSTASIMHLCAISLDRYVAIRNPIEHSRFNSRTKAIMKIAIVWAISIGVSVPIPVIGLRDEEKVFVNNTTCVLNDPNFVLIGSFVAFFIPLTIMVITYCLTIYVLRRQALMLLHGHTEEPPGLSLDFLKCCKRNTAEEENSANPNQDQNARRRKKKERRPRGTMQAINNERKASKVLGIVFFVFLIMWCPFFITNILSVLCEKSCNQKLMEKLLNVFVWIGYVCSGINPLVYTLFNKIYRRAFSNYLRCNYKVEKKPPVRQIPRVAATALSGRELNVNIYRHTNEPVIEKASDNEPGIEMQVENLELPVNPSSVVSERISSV
Format: cell-based
Method in brief: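 Membranes from CHO cells stably expressing human 5-HT2c incubated 1 h at room temperature with [3H]mesulergine and compound at various concentrations. Terminated by GF/C filtration, filter radioactivity counted by scintillation. IC50 from one experiment in duplicate.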
With O=C(Nc1ccc2cc(CN3CCCC3)cnc2c1)c1ccc(-c2ccc(F)cc2)nc1 the pIC50 was 6.08.
Cc1ccc(-c2ccc(C(=O)Nc3ccc4cc(CN5CCCC5)cnc4c3)cn2)cc1 gave a pIC50 of 6.24.
Compound Cc1ccc(-c2ccc(C(=O)Nc3ccc4cc(CN5CCCC5)cnc4c3)cc2)cc1 has a pIC50 of 6.18.
Compound COc1ccc(-c2ccc(C(=O)Nc3ccc4cc(CN5CCCC5)cnc4c3)cc2)cc1 has a pIC50 of under 6.00.
Compound O=C(Nc1ccc2cc(CN3CCCC3)cnc2c1)N1CCC(c2ccc(Cl)cc2)CC1 has a pIC50 of 7.26.
CCc1c(NC(=O)c2ccc(-c3ccc(F)cc3)cc2)ccc2cc(CN3CCCC3)cnc12 gave a pIC50 of under 6.00.
O=C(Nc1ccc2cc(CN3CCCC3)cnc2c1)c1ccc(-c2ccccc2)cc1 showed a pIC50 of 6.51.
O=C(Nc1ccc2cc(CN3CCCC3)cnc2c1)c1ccc(-c2ccc(Cl)cc2)cc1 was tested, and the pIC50 was 6.20.

These compounds were tested on Rattus norvegicus (assay: Antiobesity activity in high-fat diet fed Fischer 344 rat DIO model assessed as inhibition of food intake at 1 mg/kg, po after 17 hrs). Conditions: Fischer 344, 17 h.
Format: functional
Method in brief: (§1)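 Male F344/Jcl rats, 52 weeks old, fed high-fat diet from 5 weeks of age, housed singly and acclimated to oral water dosing; grouped by overnight food intake and body weight. Single oral dose at 15:00 as 0.5% methylcellulose suspension, 2 mL/kg, six rats per group; vehicle controls. Cumulative food intake at 6 and 17 h; percent inhibition versus control, mean ± SD.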
Work on CC(C)CC(N(C)C)C1(c2ccc(Cl)cc2)CCC1 (stereo unspecified) [SIBUTRAMINE] yielded an inhibition in vivo at 1 mg/kg of 25.8%.

These compounds were tested against T1, Melanin-concentrating hormone receptor 1 (assay: Displacement of [125I]MCH from human MCHR1 expressed in CHO cells after 1 hr by scintillation counting). Conditions: not given.
Format: cell-based
Method in brief: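 CHO cell membranes stably expressing human or rat MCHR1 incubated 1 h at room temperature with [125I]MCH(4−19) and compound at various concentrations. Filtration through GF/C glass filters, bound radioactivity counted by scintillation. IC50 from one experiment in duplicate.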
Compound COc1ccc(-c2ccc(C(=O)Nc3ccc4cc(CN5CCCC5)cnc4c3)cn2)cc1 has a pIC50 of 7.59.
O=C(Nc1ccc2cc(CN3CCCC3)cnc2c1)N1CCC(c2ccccc2)CC1 gave a pIC50 of 7.00.
O=C(Nc1ccc2cc(CN3CCCC3)cnc2c1)c1ccc(-c2ccc(F)cc2)nc1 gave a pIC50 of 7.60.
Work on Cc1ccc(C2CCN(C(=O)Nc3ccc4cc(CN5CCCC5)cnc4c3)CC2)cc1 yielded a pIC50 of 7.64.
Cc1ccc(-c2ccc(C(=O)Nc3ccc4cc(CN5CCCC5)cnc4c3)cn2)cc1 gave a pIC50 of 7.74.
For Cc1ccc(-c2ccc(C(=O)Nc3ccc4cc(CN5CCCC5)cnc4c3)cc2)cc1, the pIC50 was 8.66.
For O=C(Nc1ccc2cc(CN3CCCC3)cnc2c1)N1CCC(c2ccc(F)cc2)CC1, the pIC50 was 7.46.
COc1ccc(-c2ccc(C(=O)Nc3ccc4cc(CN5CCCC5)cnc4c3)cc2)cc1 was tested, and the pIC50 was 8.43.
COc1ccc(C2CCN(C(=O)Nc3ccc4cc(CN5CCCC5)cnc4c3)CC2)cc1 gave a pIC50 of 7.32.
With COc1c(NC(=O)c2ccc(-c3ccc(F)cc3)cc2)ccc2cc(CN3CCCC3)cnc12 the pIC50 was 6.96.
Work on O=C(Nc1ccc2cc(CN3CCCC3)cnc2c1)N1CCC(c2ccc(Cl)cc2)CC1 yielded a pIC50 of 8.18.
CCc1c(NC(=O)c2ccc(-c3ccc(F)cc3)cc2)ccc2cc(CN3CCCC3)cnc12 showed a pIC50 of 7.00.
O=C(Nc1ccc2cc(CN3CCCC3)cnc2c1)c1ccc(-c2ccccc2)cc1 was tested, and the pIC50 was 7.89.
For O=C(Nc1ccc2cc(CN3CCCC3)cnc2c1)c1ccc(-c2ccc(Cl)cc2)cc1, the pIC50 was 9.13.
O=C(Nc1ccc2cc(CN3CCCC3)cnc2c1)c1ccc(-c2ccccc2)nc1 showed a pIC50 of 7.14.

What follows are compounds tested on Rattus norvegicus (assay: Antiobesity activity in high-fat diet fed Fischer 344 rat DIO model assessed as inhibition of food intake at 1 mg/kg, po after 6 hrs). Conditions: Fischer 344, 6 h.
Format: functional
Method in brief: as §1
CC(C)CC(N(C)C)C1(c2ccc(Cl)cc2)CCC1 (stereo unspecified) [SIBUTRAMINE] showed an inhibition in vivo at 1 mg/kg of 34.6%.
